Most compounds without a hit are left out; they make up all but 3.5% or so of the library.
RGS4 pot – RGS4 potentiators or activators, primary screen, cell-based, HEK293 M3R inducible RGS4, calcium flux. carbachol calcium flux Fluo4; active compounds read low. B-score at 10 µM. 0.92% of 310,000 active. AID 463111, 2010;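 active means B-score of the integrated calcium signal more than 4 SD below the library mean, with starting fluorescence not abnormally high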;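 further: negative B-score means reduced calcium response which marks RGS4 activation or potentiation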
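Test system: HEK293 cells with stable M3R and inducible RGS4; also added: carbachol at ECmax as muscarinic agonist stimulus; schedule: dye loading 30 min 37 °C, buffer rest 30 min RT; technique: kinetic calcium fluorescence imaging with Fluo4-AM dye, 2 µM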
MrgX1 agonist – agonists of human MrgX1 receptor, primary screen, HEK293 cells, Fluo-4 calcium flux; B-score at 10 µM; Mas-related G-protein coupled receptor member X1 (Homo sapiens), Q96LB2; Fluo-4 calcium fluorescence, agonist mode; active compounds read high; 0.44% of 310,000 active; AID 588627, 2011;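 active means calcium response B-score plate-corrected fluorescence ratio at least 3 library SD, with starting fluorescence B-score inside 5 SD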
Target sequence (Q96LB2 whole entry, looked up): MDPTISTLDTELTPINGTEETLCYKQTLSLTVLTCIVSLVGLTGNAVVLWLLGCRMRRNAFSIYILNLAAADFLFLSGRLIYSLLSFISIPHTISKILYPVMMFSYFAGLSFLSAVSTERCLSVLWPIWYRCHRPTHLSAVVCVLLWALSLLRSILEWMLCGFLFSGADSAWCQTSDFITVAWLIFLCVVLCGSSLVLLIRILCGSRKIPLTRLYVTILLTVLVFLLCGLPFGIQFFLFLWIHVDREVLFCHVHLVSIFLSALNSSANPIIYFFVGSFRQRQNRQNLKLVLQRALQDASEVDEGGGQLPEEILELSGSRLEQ
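Test system: HEK293 cells stably expressing human MrgX1 receptor; amount: 15,000 cells per well; doses: compound delivered in addition one of three; times: overnight plating before 1 h dye loading; detection: Fluo-4 NW calcium-flux fluorescence, kinetic read; read-out basis: B-scored fluorescence response ratio; controls: positive and negative controls per plate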
MrgX1 allo act – positive allosteric modulators of MrgX1, primary screen, HEK293 cells, Fluo-4 calcium flux; FDSS; active compounds read high; AID 588675, 2011; Mas-related G-protein coupled receptor member X1 (Homo sapiens), Q96LB2; B-score at 10 µM; 0.63% of 310,000 active;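 active means plate-corrected calcium response at least 3 library SD above typical, normal starting fluorescence, not activating the receptor alone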;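 further: compound read alongside a low EC10 to EC30 dose of BAM8-22 agonist; peak minus trough fluorescence over baseline measured at the second addition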
MrgX1 antagonist – antagonists of human MrgX1 receptor, primary screen, HEK293 cells, Fluo-4 calcium flux | BAM8-22 antagonism; active compounds read low | B-score at 10 µM | 1.3% of 310,000 active;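 active means calcium-response B-score plate-corrected more than 3 library SD below zero, starting fluorescence within 5 deviations, no agonist response on first addition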;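 further: peak minus trough fluorescence over baseline after final BAM8-22 challenge near maximal dose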
RGS4 inh – RGS4 inhibitors, primary screen, cell-based, HEK293 M3R inducible RGS4, calcium flux | Regulator of G-protein signaling 4 (Homo sapiens), P49798 | 0.45% of 310,000 active | B-score at 10 µM | Fluo-4 calcium flux; active compounds read high; triggered by carbachol at its EC20;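 active means B-score, a plate-corrected calcium signal, over three deviations above library mean, with baseline fluorescence within five deviations of library mean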;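 further: RGS4 expression induced by doxycycline in cells with stable M3 receptor; B-score is computed from the integrated fluorescence ratio over baseline after carbachol; higher B-score means a larger calcium signal and so more RGS4 inhibition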
Target sequence (P49798 whole entry, looked up): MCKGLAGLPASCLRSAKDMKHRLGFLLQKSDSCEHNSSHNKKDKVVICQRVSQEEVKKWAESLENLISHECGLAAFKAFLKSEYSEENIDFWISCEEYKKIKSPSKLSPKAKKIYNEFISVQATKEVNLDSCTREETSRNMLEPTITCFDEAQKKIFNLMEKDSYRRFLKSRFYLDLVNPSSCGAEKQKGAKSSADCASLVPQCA
RGS4 inh valid – enhanced carbachol calcium response, M3R/RGS4 cells, RGS4 inhibitor project, cell-based, validation screen, HEK293 M3R/RGS4, calcium flux; carbachol calcium Fluo-4 fluorescence; carbachol added at its EC20; 0 = buffer wells, 100 = carbachol control; shares compounds with RGS4 inh; 65% of 1,700 active; calcium response, % at 10 µM; AID 492999, 2010;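 active means duplicate-averaged calcium response above the buffer-only control mean plus 5 SD of those controls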;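 further: integrated fluorescence ratio F max minus min over baseline F0; higher response in RGS4-induced cells means RGS4 inhibition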
M3R Ca ctr – carbachol calcium response in non-induced M3R cells, confirmation, counter-screen for RGS4 inhibitor project, cell-based, HEK293 M3R; shares compounds with RGS4 inh; carbachol calcium Fluo-4; submaximal (EC20) carbachol stimulus; buffer wells 0%, carbachol control wells 100%; activity (percent), % at 10 µM; 20% of 1,900 active; AID 493000, 2010; call rule not given here;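 further: RGS4 induction absent so cells express M3R without RGS4; higher means more calcium signal and flags a non-specific hit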
M3R basal Ca ctr – signal in non-induced cells without carbachol, RGS4 inhibitor counter-screen; shares compounds with RGS4 inh; HEK293 M3R/RGS4 non-induced, Fluo-4 calcium, no carbachol; normalised: buffer wells 0%, carbachol wells 100%; calcium response (agonist-mode artifact), % at 10 µM; 22% of 1,900 active;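 active means duplicate-averaged calcium rise in uninduced cells above buffer wells' mean plus 5 SD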
* hit, by the source's call; i = inactive; / = no result shown.

SMILES	RGS4 pot	MrgX1 agonist	MrgX1 allo act	MrgX1 antagonist	RGS4 inh	RGS4 inh valid	M3R Ca ctr	M3R basal Ca ctr
Cc1ccc2nc(C3CCCCC3)[nH]c2c1	i	i	i	i	i	/	/	/
COc1cc(/C=C2/C(=O)NN(c3cccc(F)c3)C2=O)ccc1OC(=O)c1ccco1	i	i	i	i	i	/	i	i
CSCC[C@H](NC(=O)N1CCn2c1nc1ccccc12)C(=O)NCc1ccccc1	i	i	i	i	i	/	/	/
Cc1ccc(-c2cc(-c3ccccc3[N+](=O)[O-])[nH]n2)c(O)c1	i	i	i	i	i	/	i	i
CC1CCCN(C(=O)Nc2ccc(Br)cc2Cl)C1 (centres undefined)	i	i	i	i	i	/	/	/
Cc1cc2nc(CS)[nH]c2cc1C	i	i	i	i	5.9*	28%*	i	i
CC1CCN(S(=O)(=O)c2ccc(C(=O)OC(C)C(=O)N(C)C3CCCCC3)cc2)CC1 (centres undefined)	i	i	i	i	i	/	/	/
Cc1ccc(S(=O)(=O)NC(C)C(=O)N2CCOCCOCCOCCOCC2)cc1 (centres undefined)	i	i	i	i	i	/	/	/
COc1cccc(Cn2c(=O)c3[nH]cnc3n(-c3ccccc3C)c2=O)c1	i	i	i	i	i	/	i	i
Cc1ccc2nc(Cl)c(/C=C/C(=O)c3ccco3)cc2c1	i	i	i	i	i	i	50%*	i
CCCC(=O)N1CCN(c2ccc(NC(=O)c3cccs3)cc2Cl)CC1	i	i	i	i	i	/	/	/
CCN1CCN(S(=O)(=O)c2c[nH]c(C(=O)OC)c2)CC1	i	i	i	i	i	/	/	/
COc1ccc(Cl)cc1NC(=O)c1cc(-c2ccccc2O)n[nH]1	i	i	i	i	5.5*	5.0%*	i	i
O=C(O)COc1ccc(/C=C/C(=O)c2ccc3ccccc3c2)cc1	i	i	i	i	4.8*	i	i	i
Oc1ccc(Nc2nc(-c3ccc4ccccc4c3)cs2)cc1	i	i	i	i	41*	84%*	88%*	i
CN(C)/N=C/C=C1\CCC/C(=C\c2ccc(F)c(F)c2)C1=O	i	i	i	i	23*	8.5%*	i	i
CCOc1cc(/C=C\[N+](=O)[O-])ccc1OCC(=O)Nc1ccccc1C	i	i	i	i	43*	54%*	47%*	i
CC(=O)c1cccc(NC(=O)CSc2ncc(C(=O)Nc3ccccc3)c(=O)n2C)c1	i	i	i	i	i	/	39%*	i
O=C(NC(=S)N1CCCC1)c1cccc([N+](=O)[O-])c1	i	i	i	i	i	/	/	/
CCCN1C(=O)/C(=C/c2nc3ccccc3c(=O)[nH]2)c2ccccc21	i	i	i	i	11*	8.5%*	i	i
Nn1c(Nc2ccccc2)nc2sc3c(c2c1=O)CCC3	i	/	/	/	4.8*	14%*	i	i
O=C(O)c1ccc2c(=O)n3c(nc2c1)/C(=C/c1ccc(Cl)cc1Cl)CC3	i	i	i	i	19*	24%*	i	i
Cc1cc(O)c(C(=O)/C=C/c2cccc([N+](=O)[O-])c2)c(=O)o1	i	i	i	i	4.7*	30%*	i	i
O=C(NCc1ccncc1)c1ccc(Br)cc1	i	i	i	i	i	/	/	/
CCOC(=O)[C@@H]1[C@H]2COc3ccccc3[C@@H]2N2C(=O)N(c3cccc(F)c3)C(=O)[C@]12C	i	i	i	i	i	i	i	i
SMILES	RGS4 pot	MrgX1 agonist	MrgX1 allo act	MrgX1 antagonist	RGS4 inh	RGS4 inh valid	M3R Ca ctr	M3R basal Ca ctr
Oc1ccc(Nc2nc(-c3ccc(O)cc3)cs2)cc1	i	i	i	i	i	i	i	i
CCCCn1c(N)c(N(CCOC)C(=O)C2CCN(S(=O)(=O)c3ccc(Cl)cc3)CC2)c(=O)[nH]c1=O	i	i	i	i	i	/	/	/
N#Cc1c(N2CCOCC2)nc(-c2ccco2)c2c1CCCC2	i	i	i	i	i	i	i	i
CC(/C=N/n1c(-c2ccc(C)cc2)n[nH]c1=S)=C\c1ccco1	i	i	i	i	i	/	/	/
O=C(O)c1ccc2c(=O)n3c(nc2c1)/C(=C/c1ccc(Cl)c(Cl)c1)CC3	i	i	i	i	16*	30%*	i	i
COc1cccc(CNC(=O)Cc2nc3nc(C)cc(C)n3n2)c1	i	i	i	i	i	/	/	/
Cc1sc(NC(=O)c2ccco2)nc1-c1ccccc1	i	i	i	i	7*	31%*	i	i
COc1ccccc1NC(=S)N1CCN(c2cccc(C)c2C)CC1	i	i	i	i	i	/	/	/
COc1ccc(C(=O)OCC[N+]2(C)CCOCC2)cc1	i	i	i	i	i	/	/	/
CN(C)C(/C=C/Nc1ccc(F)cc1)=C(C#N)C#N	i	i	i	i	i	/	/	/
O=[N+]([O-])/C=C\c1ccc(N2CCCC2)c(F)c1	i	/	/	/	36*	34%*	i	75%*
CCn1nnc2cc(C(=O)NCC(c3ccccc3OC)N(C)C)ccc21 (centres undefined)	i	i	i	i	i	/	/	/
CCn1c(=NC(=O)CS(=O)(=O)c2ccc(C)cc2)sc2cccc(OC)c21	i	i	i	i	i	/	/	/

Screening results as filed in PubChem BioAssay.
